Experimental data taken from ChEMBL document CHEMBL1138187, “2-(2-Thienyl)-5,6-dihydroxy-4-carboxypyrimidines as inhibitors of the hepatitis C virus NS5B polymerase: discovery, SAR, modeling, and mutagenesis” (J Med Chem, 2006).

What was measured:
[1] = molecular target: T1, RNA-directed RNA polymerase (Hepacivirus hominis, UniProt O39930); assay: Inhibitory activity against HCV 1b BK NS5B deltaC55 RNA polymerase; design: species or system Hepatitis C virus subtype 1b
In short: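 Purified HCV 1b-BK NS5B∆C55 (residues 1-536) expressed in E. coli BL21(DE3). Polymerase activity read on a homopolymeric template RNA at pH 7.4. IC50 is the average of at least three independent determinations; standard deviations within 30% of the average.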

Hepatitis C virus = assay: Inhibition of subgenomic HCV RNA replication in Huh-7 cells (replicon assay)
[2] = molecular target: T1, RNA-directed RNA polymerase; assay: Inhibitory activity against HCV 1b BK NS5B deltaC55 RNA polymerase involving manganese chelation; design: species or system Hepatitis C virus subtype 1b
In short: (§1)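 HCV 1b-BK NS5B∆C55 (residues 1-536) from E. coli BL21(DE3), assayed on a homopolymeric template RNA with either Mg or Mn as the divalent metal ion. IC50 taken under each metal.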

[3] = Dissociation constant, pKa of the compound; type: physicochemical
[4] = Lipophilicity as measured by LogD at pH 7.4; type: physicochemical; details: buffer
[5] = molecular target: T1, RNA-directed RNA polymerase; assay: Inhibitory activity against HCV 1b BK NS5B deltaC55 RNA polymerase involving magnesium chelation; design: species or system Hepatitis C virus subtype 1b; in short: as §1
[6] = molecular target: T1, RNA-directed RNA polymerase; assay: Inhibitory activity against HCV 1b BK NS5B deltaC21 RNA polymerase; design: species or system Hepatitis C virus subtype 1b
In short: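 HCV 1b-BK NS5B∆C21 (residues 1-570), expressed in E. coli BL21(DE3) and purified; polymerase activity measured on a homopolymeric template RNA; IC50 read-out.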

[7] = molecular target: T1, RNA-directed RNA polymerase; assay: Inhibitory activity against HCV 1b BK NS5B RNA polymerase; design: species or system Hepatitis C virus subtype 1b
In short: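 Purified HCV 1b-BK NS5B∆C55 (residues 1-536), expressed in E. coli BL21(DE3), assayed with a homopolymeric template RNA at pH 7.4 with Mg as metal ion; IC50 taken as the average of at least three independent determinations.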

[8] = molecular target: T1, RNA-directed RNA polymerase; assay: Inhibitory activity against HCV 2a BK NS5B deltaC21 RNA polymerase; design: species or system Hepatitis C virus subtype 2a
[9] = molecular target: T1, RNA-directed RNA polymerase; assay: Inhibitory activity against HCV 3a BK NS5B deltaC21 RNA polymerase
[10] = molecular target: RNA-directed RNA polymerase (Hepacivirus hominis, UniProt O39930, DELTAC55/R158M); assay: Inhibitory activity against HCV 1b BK NS5B deltaC55-R158M mutant RNA polymerase; design: species or system Hepatitis C virus subtype 1b
In short: (§2)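 HCV 1b-BK NS5B∆C55 (residues 1-536) carrying R158M or R158K, expressed in E. coli BL21(DE3) and purified. Polymerase run on a homopolymeric template RNA with UTP as substrate; IC50 and UTP Km measured in duplicate.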

[11] = molecular target: RNA-directed RNA polymerase (Hepacivirus hominis, UniProt O39930, DELTAC55/R158K); assay: Inhibitory activity against HCV 1b BK NS5B deltaC55-R158K mutant RNA polymerase; design: species or system Hepatitis C virus subtype 1b; in short: as §2
Homo sapiens = species: Homo sapiens; assay: Percent of unbound ligand in human plasma; type: ADME, organism-based

T1 sequence (O39930 whole entry, the tested form may be a part): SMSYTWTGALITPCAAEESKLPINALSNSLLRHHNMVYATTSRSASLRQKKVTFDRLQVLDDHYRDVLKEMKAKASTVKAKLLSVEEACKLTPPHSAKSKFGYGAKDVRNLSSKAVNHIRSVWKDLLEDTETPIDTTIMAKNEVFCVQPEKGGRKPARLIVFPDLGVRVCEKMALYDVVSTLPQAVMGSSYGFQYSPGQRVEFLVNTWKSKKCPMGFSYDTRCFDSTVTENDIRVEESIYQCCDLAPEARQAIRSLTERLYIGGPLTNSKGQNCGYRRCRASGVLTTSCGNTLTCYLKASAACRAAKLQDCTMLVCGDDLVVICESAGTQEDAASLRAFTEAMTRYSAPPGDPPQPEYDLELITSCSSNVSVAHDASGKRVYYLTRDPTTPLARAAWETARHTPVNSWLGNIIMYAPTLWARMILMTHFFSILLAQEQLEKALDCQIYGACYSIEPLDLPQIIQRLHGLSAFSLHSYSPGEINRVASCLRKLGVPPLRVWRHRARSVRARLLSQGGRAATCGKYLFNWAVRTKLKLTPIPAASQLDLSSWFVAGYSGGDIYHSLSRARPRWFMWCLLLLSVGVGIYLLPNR

| SMILES | IC50 [1] [nM] | EC50 (Hepatitis C virus) [nM] | also measured |
| --- | --- | --- | --- |
| CS(=O)(=O)c1nc(C(=O)O)c(O)c(=O)[nH]1 | 2400 |  |  |
| Nc1ccsc1-c1nc(C(=O)O)c(O)c(=O)[nH]1 | 1900 |  |  |
| O=C(O)c1nc(-c2cnccn2)nc(O)c1O | 5300 |  |  |
| O=C(O)c1nc(-c2ccc([N+](=O)[O-])s2)[nH]c(=O)c1O | 16000 |  |  |
| O=C(O)c1nc(-c2cc([N+](=O)[O-])cs2)nc(O)c1O | 9400 |  |  |
| O=C(CCc1ccccc1)Nc1ccsc1-c1nc(O)c(O)c(C(=O)O)n1 | 580 | > 50000 |  |
| O=C(Nc1ccsc1-c1nc(O)c(O)c(C(=O)O)n1)OCc1c(Cl)cccc1Cl | 190 | 18600 |  |
| O=C(NCc1csc2ccccc12)Nc1ccsc1-c1nc(O)c(O)c(C(=O)O)n1 | 220 | 30000 |  |
| O=C(O)c1nc(-c2sccc2[N+](=O)[O-])n(Cc2ccccc2)c(=O)c1O | 79300 |  |  |
| CCCCc1nc(C(=O)O)c(O)c(=O)[nH]1 | > 50000 |  |  |
| Cc1ccc(-c2nc(O)c(O)c(C(=O)O)n2)s1 | 48600 |  |  |
| Cn1c(-c2cccs2)nc(C(=O)O)c(O)c1=O | 4200 |  | IC50 [2]: 460 nM; pKa [3]: 9.1 |
| O=C(NCCc1ccccc1)Nc1ccsc1-c1nc(O)c(O)c(C(=O)O)n1 | 620 | > 50000 |  |
| O=C(Nc1csc(-c2nc(C(=O)O)c(O)c(=O)[nH]2)c1)c1cccs1 | 13800 |  |  |
| O=C(Nc1ccsc1-c1nc(O)c(O)c(C(=O)O)n1)OCc1ccccc1 | 290 |  |  |
| O=C(O)c1nc(-c2ccccc2)nc(O)c1O |  |  | pKa [3]: 8.6 |
| O=C(Nc1ccsc1-c1nc(C(=O)O)c(O)c(=O)[nH]1)c1ccccc1 | 800 | > 50000 |  |
| O=C(NCc1ccccc1Cl)Nc1ccsc1-c1nc(O)c(O)c(C(=O)O)n1 | 150 | 9300 | logD [4]: 0.37; IC50 [5]: 150 nM; IC50 [2]: 36 nM; pKa [3]: 6.6; IC50 [6]: 45 nM; IC50 [7]: 130 nM; IC50 [8]: 44 nM; IC50 [9]: 48 nM |
| O=C(O)c1nc(-c2sccc2NS(=O)(=O)c2ccc3ccccc3c2)[nH]c(=O)c1O | 1420 |  |  |
| O=C(O)c1nc(C2CCCCC2)nc(O)c1O | > 50000 |  | IC50 [5]: > 50000 nM; IC50 [2]: > 25000 nM; pKa [3]: 8.7 |

| SMILES | IC50 [1] [nM] | EC50 (Hepatitis C virus) [nM] | also measured |
| --- | --- | --- | --- |
| O=C(Cc1ccccc1Cl)Nc1ccsc1-c1nc(O)c(O)c(C(=O)O)n1 | 210 | 53300 |  |
| Cc1ccsc1-c1nc(O)c(O)c(C(=O)O)n1 | 5600 |  |  |
| C=CCn1c(-c2sccc2[N+](=O)[O-])nc(C(=O)O)c(O)c1=O | 69300 |  |  |
| O=C(NCc1ccccc1)Nc1ccsc1-c1nc(O)c(O)c(C(=O)O)n1 | 230 |  |  |
| O=C(O)c1nc(-c2ccco2)nc(O)c1O | 2900 |  | IC50 [5]: 2900 nM; IC50 [2]: 240 nM; pKa [3]: 7.4 |
| O=C(O)c1nc(Cc2ccccc2)nc(O)c1O | > 50000 |  |  |
| O=C(O)c1nc(-c2nccs2)nc(O)c1O | 760 |  | logD [4]: -2.12; IC50 [5]: 760 nM; IC50 [2]: 210 nM; pKa [3]: 6.9; IC50 [10]: 2770 nM; IC50 [11]: 16000 nM |
| Cc1cccc(Cl)c1CNC(=O)Nc1ccsc1-c1nc(O)c(O)c(C(=O)O)n1 | 90 | 13600 | logD [4]: 0.6; Fu (Homo sapiens): 0.2% |
| O=C(Nc1ccsc1-c1nc(C(=O)O)c(O)c(=O)[nH]1)OCc1cccc2ccccc12 | 140 | 13600 |  |
| O=C(Cc1csc2ccccc12)Nc1ccsc1-c1nc(C(=O)O)c(O)c(=O)[nH]1 | 230 | > 50000 |  |
| O=C(O)c1nc(-c2cccs2)nc(O)c1O |  |  | logD [4]: -1.95; IC50 [2]: 240 nM; pKa [3]: 7.7; IC50 [10]: 9300 nM; IC50 [11]: 92000 nM |
| Cn1c(-c2sccc2[N+](=O)[O-])nc(C(=O)O)c(O)c1=O | 8700 |  |  |
| O=C(Nc1ccccc1)Nc1ccsc1-c1nc(O)c(O)c(C(=O)O)n1 | 580 | > 50000 |  |
| O=C(Cc1ccccc1)Nc1ccsc1-c1nc(O)c(O)c(C(=O)O)n1 | 380 |  |  |
| O=C(O)c1nc(-c2cc3ccccc3s2)nc(O)c1O | 11600 |  |  |
| O=C(Cc1c[nH]c2ccccc12)Nc1ccsc1-c1nc(O)c(O)c(C(=O)O)n1 | 200 | > 50000 |  |
| O=C(Cc1c(-c2ccccc2)[nH]c2ccccc12)Nc1ccsc1-c1nc(C(=O)O)c(O)c(=O)[nH]1 | 280 | > 50000 |  |
| O=C(Nc1ccsc1-c1nc(O)c(O)c(C(=O)O)n1)OCc1ccccc1Cl | 140 | 31500 | IC50 [10]: 340 nM; IC50 [11]: 900 nM |
| O=C(O)c1nc(-c2sccc2[N+](=O)[O-])nc(O)c1O | 680 |  | IC50 [5]: 680 nM; IC50 [2]: 65 nM; pKa [3]: 6.9 |
| O=C(Nc1ccsc1-c1nc(C(=O)O)c(O)c(=O)[nH]1)OCCc1ccccc1 | 460 | > 50000 | logD [4]: -0.43 |
